Source: PubChem
This is a sample that favours compounds with a hit; in the whole collection about 2.2% have one here.
b-catenin transl = beta-catenin nuclear translocation modulation; HeLa beta-catenin nuclear translocation, immunofluorescence imaging; nuclear translocation activity, % at 5 µM; 0.3% of 190,000 active; AID 1665;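 active = nuclear translocation activity above 50% at 5 µM, with a well cell count of 50 or more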;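 note: per-cell ratio of nuclear to cytoplasmic median beta-catenin stain intensity; plate controls were DMSO negative control for no effect and GSK-3 inhibitor IX positive control for full effect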
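Test system: human HeLa cells, native beta-catenin. Compound dosing: 5 µM primary single dose, 0.1% DMSO, 0.02–20 µM confirmation series. Incubation: compound exposure 24 h at 37°C. Detection: beta-catenin immunostaining with DAPI counterstain, 20x imaging, 6 fields/well. Read-out basis: Nuclear/cytoplasmic beta-catenin signal ratio, % activation.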
MT stabilize HCS = microtubule stabilizers in HeLa cells | HeLa tubulin immunostaining HCS, 24 h; share of cells brighter than vehicle mean+2SD | % tubulin-high responders, % at 10 µM | 0.83% of 200,000 active;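 active = plate Z-score above 3 for both tubulin-high and condensed-nucleus cell shares, with cell loss under 80%, at 10 µM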;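 note: anti alpha tubulin signal scored within the nucleus-defined area of each cell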
BaF3 parental = counter-screen for JAK2V617F inhibitors: parental Ba/F3 viability inhibitors; inhibition, % at 5.6 µM; 1.1% of 220,000 active; CellTiter-Glo ATP luminescence; AID 1486;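 active = inhibition above a per-campaign cutoff, the mean inhibition of all tested compounds plus 3 SD, cut at about 27% in these data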;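 note: 0% = DMSO wells and 100% = JAK Inhibitor I control wells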
Ba/F3 V617F tox = loss of viability in JAK2V617F-driven Ba/F3 cells | Ba/F3 EpoR-JAK2V617F viability, ATP luminescence | inhibition, % at 5.6 µM | 1.1% of 220,000 active;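 active = inhibition above the campaign mean plus 3 SD over all tested compounds, cut at about 24% in these data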;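 note: cytokine-independent growth of Ba/F3 cells driven by EpoR plus mutant JAK2; 0% = DMSO-treated cells and 100% = JAK inhibitor I control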
IEC-6 tox = IEC-6 cytotoxicity, counter-screen for KLF5 inhibitors | luminescence viability | inhibition, % at 5 µM | AID 1825 | 0.78% of 290,000 active; in the data active = inhibition above about 22%;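 note: 0% = plate median of test compound wells and 100% = cytotoxic reference compound wells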
APP transl inh = APP translation inhibition. SH-SY5Y APP 5'UTR-luciferase reporter, luminescence. AID 1285. 0.82% of 190,000 active. inhibition, % at 2 µM;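 active = inhibition above a set limit, derived from the sample mean plus 3 SD, cut at about 45% in these data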
Starred values were filed as active, the others as inactive; / = no result shown.

SMILES | b-catenin transl | MT stabilize HCS | BaF3 parental | Ba/F3 V617F tox | IEC-6 tox | APP transl inh
NC(=O)c1cccc(C(N)=O)n1 | -4 | 2 | 2 | 0 | -4 | -18
CCOC(=O)C1(CC2CC2)CCN(Cc2ccc(OC)cc2F)CC1 | 2 | 3 | 80* | -1 | 0 | 9
CN1CCN(Cc2cn[nH]c2-c2ccc(F)cc2F)[C@@H](c2ccccc2)C1 | -1 | 2 | 11 | 4 | -3 | -14
CCN1C=CC(=C2C(=O)c3ccccc3C2=O)C=C1 | / | 2 | 14 | 6 | 12 | 70*
CCOC(=O)Cc1ccc(NC(=O)c2ccccc2Br)cc1 | 1 | 8 | 2 | 3 | 3 | -6
CC(C)(C)NC(=O)CSc1nc(-c2ccccc2)c(-c2ccccc2)[nH]1 | -1 | 15* | 3 | 0 | -1 | 9
Cc1ccccc1S(=O)(=O)Cc1ccc(C(=O)N2CCN(c3cccc(C)c3C)CC2)o1 | 7 | 8 | 4 | 1 | 18 | 20
C/C(=N\Nc1nc(-c2ccccn2)nc2ccccc12)c1ccc(F)cc1 | 2 | / | 0 | 0 | 3 | /
Cc1cccc2cc(/C=N/NC(=O)c3ccncc3)c(Cl)nc12 | 0 | / | -4 | -2 | 8 | /
CCOC(=O)c1nc(S(C)(=O)=O)ncc1Cl | -3 | 2 | -4 | -2 | -2 | -2
CCOC(=O)C(N)CSC1CC(=O)N(CCc2ccccc2)C1=O (centres undefined) | / | / | / | / | -1 | /
Cc1ccc(C)c(NC(=S)Nc2cccc3cnccc23)c1 | -2 | 3 | 3 | -3 | 9 | -10
O=C(N/N=C/c1ccc(F)cc1)c1sccc1OCc1ccc(F)cc1 | 87* | 34* | -1 | 2 | -4 | -4
NC(=O)c1ccc(N=Nc2c(-c3ccccc3)[nH]n(-c3ccccc3)c2=O)cc1 | -2 | 4 | 1 | 2 | 1 | 69*
COc1ccccc1C1=NN(C(=O)c2ccccc2)C(c2ccc(Br)cc2)C1 (centres undefined) | / | / | / | / | 1 | /
CC(C)CCOC(=O)C[N+](C)(C)CCOC1CC2CCC1(C)C2(C)C (centres undefined) | -1 | 3 | 76* | 90* | 2 | 12
Cc1cc(N/N=C/c2c(O)ccc3ccccc23)nc(-c2ccccc2O)n1 | 4 | 7 | 0 | -2 | -5 | 58*
COc1ccc(CC(=O)n2nc(-c3ccc(Cl)cc3)nc2NCc2ccco2)cc1 | -4 | 28* | 1 | 0 | 2 | -28
Cc1ccccc1C(=O)N1CCN(S(=O)(=O)c2ccccc2)CC1 | / | / | / | / | -10 | /
Cc1cc(NC(=O)CSc2nc(C3CC3)nc3sc(C)c(C)c23)no1 | 267* | 34* | 3 | -4 | -1 | 9
COc1cccc(N/C(N)=N/c2nc(CSc3ccccn3)cc(=O)[nH]2)c1 | -2 | 5 | 10 | 1 | -9 | 89*
Cc1ccc(C(=O)O)cc1NC(=O)Nc1cccc2ccccc12 | / | / | / | / | -5 | /
CCC(=O)N(C1=C(NC)C(=O)c2ccccc2C1=O)C(C)C | 0 | 2 | 102* | 100* | 3 | 22
COc1ccccc1N=Nc1ccc(O)c2ncccc12 | / | / | / | / | 4 | /
COc1ccc(/C=N/NC(=O)c2cc(OC)c(OC)c(OC)c2)cc1CN1CCc2cc(OC)c(OC)cc2C1C (centres undefined) | 6 | 20* | 5 | 2 | 5 | -17
SMILES | b-catenin transl | MT stabilize HCS | BaF3 parental | Ba/F3 V617F tox | IEC-6 tox | APP transl inh
Cc1cccc2nc(COc3ccc(-c4ccccc4)cc3)cn12 | 7 | 4 | 38* | 44* | 2 | -39
COc1cc(/C=N/NC(=O)c2ccc(COc3cc(C)ccc3C(C)C)cc2)cc(OC)c1O | -1 | 3 | 2 | -3 | 5 | 14
O=C(c1cc2sccc2n1Cc1ccc(F)cc1)N1CCCc2ccccc21 | -2 | 2 | -3 | -3 | 2 | 58*
N/C(=N\NS(=O)(=O)c1ccccc1C(F)(F)F)c1ccccn1 | -3 | / | -2 | -1 | -8 | /
O=C(C1=C[C@@H](c2ccc(Br)cc2)C[C@@H](OCCCCO)O1)N1CCN(Cc2ccccc2)CC1 | 3 | 2 | 2 | -1 | 1 | 2
CCCN(C(=O)CCSc1ccc(F)cc1)c1c(N)n(Cc2ccccc2)c(=O)[nH]c1=O | / | / | / | / | 0 | /
Clc1ccc2nc(C3CCN(Cc4nnnn4C4CCCCC4)CC3)[nH]c2c1 | 1 | 3 | 3 | 0 | 16 | 13
COc1ccc(N2CCN(C3CCCN(C(=O)C4=C(C)OCCO4)C3)CC2)cc1 (centres undefined) | / | / | / | / | -4 | /
Cc1ccc(-c2csc(=Nc3cccnc3)n2CCCN2CCCC2=O)cc1C | -1 | 5 | 54* | 64* | -2 | 11
O=C(N/N=C/c1ccc(F)cc1)c1cc(-c2ccco2)nc2ccccc12 | 53* | 34 | -1 | -1 | -7 | -1
COc1ccc(-c2nnc(SCc3nc4ccccc4c(=O)[nH]3)o2)cc1 | -1 | / | 53* | 0 | 2 | /
CC1(C)CC(N2CCN(Cc3ccccc3)CC2)=CC(=[N+]2CCCCC2)C1 | 1 | / | 71* | 80* | 4 | /
CC[C@@]12C(=O)N(c3ccc(OC)cc3)C(=O)N1[C@H](c1cccc(C)c1)[C@@H]1C(=O)N(Cc3ccccc3)C(=O)[C@@H]12 | / | / | / | / | 2 | /
CCOC(=O)COc1cc(-n2c(=S)[nH]c3cc(OC)c(OC)cc3c2=O)c(Cl)cc1Cl | -2 | 9.2* | 2 | -1 | -5 | -4
COc1cc(C(=O)OCC(=O)N2CCOCC2)c([N+](=O)[O-])cc1OC | / | / | / | / | -6 | /
Cc1[nH]n(-c2ccccc2)c(=O)c1C=Nc1cccc2cccnc12 | 0 | 5 | 5 | -1 | 23* | 70*
Cc1[nH]c2ccccc2c1CCN(Cc1cccnc1)C(=S)Nc1cccc(F)c1 | 0 | 2 | 30* | 27* | 2 | -22
O=C(Nc1nc2ccccc2s1)C1CCCO1 (centres undefined) | 0 | 2 | 95* | -2 | -4 | -49
Cc1c(Nc2cc(N3CCOCC3)c3nonc3c2[N+](=O)[O-])c(=O)n(-c2ccccc2)n1C | 1 | 3 | -1 | -2 | -4 | 4
COc1ccc(COc2cc(-c3cccc(OC)c3)nc3ccc(NC(=O)c4ccccc4)cc23)cc1 | / | 6 | 6 | 0 | 5 | -1
Fc1ccc(/C=C2\CCCC3=C2Nc2ncnn2C3c2ccc(F)cc2)cc1 (centres undefined) | -1 | 3 | 6 | -1 | -5 | 56*
O=C(N/N=C/c1ccc(F)cc1)c1cc[n+]([O-])cc1 | / | / | / | / | -8 | /
Cc1c(N)cc[n+](CC(=O)c2ccccc2)c1C | -4 | 2 | 63* | 81* | 0 | 20
O=C(O)c1cccc(NC(=O)C23CC4CC(C2)CC(n2cnc(Cl)n2)(C4)C3)c1 | / | 1 | 5 | 2 | 4 | 43
CCOC(=O)c1c(C)nc2sc(C(=O)Nc3ccc(OC)cc3)c(N)c2c1-c1ccc(OC)cc1 | -6 | 24* | 7 | 2 | -5 | 2
Cc1ccc(C(=O)Nc2ccccc2N2CCCC2)cc1 | / | / | / | / | -5 | /
O=C(Nc1ccc([N+](=O)[O-])cc1)Nc1nc(-c2ccc(Cl)s2)cs1 | 1 | 2 | 4 | -2 | -10 | 56*
